Laboratory results from EPA's CvTdb concentration-time database.

Experiments:
Rat [1] = experiment: concentration in plasma after dosing; conditions: dosed: Isoeugenol, 17 mg/kg, oral, Female, F344/N
Rat [2] = experiment: concentration in plasma after dosing; conditions: 5 min; dosed: Isoeugenol; 17 mg/kg; oral; Male; F344/N
Rat [3] = experiment: concentration in plasma after dosing; conditions: dosed: Isoeugenol, 17 mg/kg, oral, Male, F344/N
Rat [4] = experiment: concentration in plasma after dosing; conditions: dosed: Isoeugenol, 17 mg/kg, oral, Female, F344/N; remark: listed apart in the source
Rat [5] = experiment: concentration in plasma after dosing; conditions: dosed: Isoeugenol, 70 mg/kg, oral, Male, F344/N
Rat [6] = experiment: concentration in plasma after dosing; conditions: dosed: Isoeugenol, 17 mg/kg, oral, Male, F344/N; remark: listed apart in the source
Rat [7] = experiment: concentration in plasma after dosing; conditions: dosed: Isoeugenol, 17 mg/kg, oral, Female, F344/N; remark: listed apart in the source
Rat [8] = experiment: concentration in plasma after dosing; conditions: dosed: Isoeugenol, 17 mg/kg, oral, Male, F344/N; remark: listed apart in the source
Rat [9] = experiment: concentration in plasma after dosing; conditions: dosed: Tetralin, 2 mg/kg, iv, Male, F344
Rat [10] = experiment: concentration in plasma after dosing; conditions: dosed: Tetralin, 2 mg/kg, iv, Male, F344; remark: listed apart in the source
Rat [11] = experiment: concentration in plasma after dosing; conditions: dosed: Tetralin, 20 mg/kg, iv, Female, Harlan Sprague Dawley
Rat [12] = experiment: concentration in plasma after dosing; conditions: dosed: Tetralin, 2 mg/kg, iv, Male, F344; remark: listed apart in the source
Rat [13] = experiment: concentration in plasma after dosing; conditions: dosed: Tetralin, 2 mg/kg, iv, Male, Harlan Sprague Dawley
Rat [14] = experiment: concentration in plasma after dosing; conditions: dosed: Tetralin, 2 mg/kg, iv, Male, Harlan Sprague Dawley; remark: listed apart in the source
human [15] = experiment: concentration in blood after dosing; negative times count back from the end of exposure; conditions: dosed: methylethylketone, 400 ppm, inhalation, duration: 4 hr, male
Procedure, shortened: (§1)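 Points were largely digitised from plot screenshots with WebPlotDigitizer or otherwise copied from tables, and they remain in the units each source reported. They come from published in vivo toxicokinetic studies and two structured collections. Sampling and analytical methods follow each source and were often not reported.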

human [16] = experiment: as above; conditions: dosed: methylethylketone, inhalation, duration: 4 hr, male
Procedure, shortened: as §1

C/C=C/c1ccc(O)c(OC)c1 [Isoeugenol]
Conditions	concentration in plasma [ng/mL]
Rat [1], 0.75 h	40.3
Rat [1], 6 h	74.4
Rat [3], 1 h	28.4
Rat [3], 3 h	68.6
Rat [4], 1 h	22.7
Rat [4], 3 h	29.5
Rat [5], 1.5 h	97
Rat [5], 10 min	850
Rat [6], 0.75 h	32.4
Rat [6], 2 h	77.9
Rat [7], 5 min	375
Rat [7], 6 h	160
Rat [8], 1.5 h	34.3
Rat [8], 2 min	38.3

Conditions	concentration in plasma [ng/mL]
Rat [2]	238

c1ccc2c(c1)CCCC2 [Tetralin]
Conditions	concentration in plasma [µg/g]
Rat [9], 1 h	0.0668
Rat [9], 24 h	0.00063
Rat [10], 0.5033 h	0.216
Rat [10], 8 h	0.00356
Rat [11], 0.25 h	11.4
Rat [11], 6 h	0.104
Rat [12], 1 h	0.066
Rat [12], 24 h	0.00085
Rat [13], 0.5033 h	0.192
Rat [13], 8 h	0.0056
Rat [14], 4 h	0.00854
Rat [14], 5 min	1.74

CCC(C)=O [methylethylketone]
human [15]
Conditions	concentration in blood [µM]
0.1276 h	272
0.2874 h	258
0.4715 h	227
0.9608 h	208
1.479 h	139
1.973 h	122
2.966 h	102
4.323 h	54.9
4.977 h	22.4
5.98 h	16.2
6.983 h	7.11

Conditions	concentration in blood [µM]
human [15], -1.011 h, during exposure	276
human [15], -1.994 h, during exposure	218
human [15], -2.503 h, during exposure	181
human [15], -2.992 h, during exposure	143
human [15], -3.486 h, during exposure	115
human [15], -3.661 h, during exposure	84.6
human [15], -3.826 h, during exposure	72.5
human [15], -64 s, during exposure	309
human [16], 0.1373 h, 400 ppm	216
human [16], 0.1381 h, 200 ppm	70.4
human [16], 0.1632 h, 25 ppm	2.96
human [16], 0.1664 h, 25 ppm	3.3
human [16], 0.3028 h, 200 ppm	74.4
human [16], 0.3068 h, 400 ppm	201
human [16], 0.3094 h, 200 ppm	54.5
human [16], 0.3251 h, 25 ppm	2.53
human [16], 0.3266 h, 25 ppm	2.69
human [16], 0.4719 h, 200 ppm	65.3
human [16], 0.4774 h, 25 ppm	2.09
human [16], 0.4845 h, 200 ppm	49.1
human [16], 0.4885 h, 25 ppm	2.26
human [16], 0.9614 h, 200 ppm	40.1
human [16], 0.9652 h, 200 ppm	50.5
human [16], 0.9754 h, 400 ppm	150
human [16], 0.9842 h, 25 ppm	1.52
human [16], 0.985 h, 25 ppm	1.61
human [16], 1.481 h, 200 ppm	44.7
human [16], 1.482 h, 200 ppm	22.9
human [16], 1.484 h, 400 ppm	121
human [16], 1.968 h, 200 ppm	25.4
human [16], 1.969 h, 200 ppm	17.2
human [16], 1.978 h, 400 ppm	115
human [16], 1.982 h, 25 ppm	0.771
human [16], 1.983 h, 25 ppm	0.828
human [16], 2.965 h, 200 ppm	24.3
human [16], 2.966 h, 200 ppm	14.6
human [16], 2.966 h, 400 ppm	98.4
human [16], 2.996 h, 25 ppm	0.635
human [16], 3 h, 25 ppm	0.521
human [16], 3.971 h, 200 ppm	9.24
human [16], 3.974 h, 200 ppm	5.93
human [16], 4.006 h, 25 ppm	0.63
human [16], 4.01 h, 25 ppm	0.532
human [16], 4.323 h, 400 ppm	48
human [16], 4.987 h, 400 ppm	33.2
human [16], 5.414 h, 200 ppm	3.68
human [16], 5.418 h, 200 ppm	2.75
human [16], 7.74 h, 200 ppm	1.75
human [16], 28 min, 400 ppm	171

human [16], during exposure
Conditions	concentration in blood [µM]
-122 s, 25 ppm	4.68
-83 s, 200 ppm	100
-69 s, 25 ppm	4.74
-46 s, 400 ppm	230
-3.994 h, 25 ppm	0.18
-3.993 h, 25 ppm	0.263
-3.835 h, 25 ppm	1.85
-3.83 h, 400 ppm	47.8
-3.827 h, 25 ppm	2.22
-3.739 h, 200 ppm	24.1
-3.681 h, 25 ppm	2.14
-3.67 h, 25 ppm	2.79
-3.661 h, 400 ppm	68.3
-3.508 h, 25 ppm	2.38
-3.505 h, 25 ppm	2.71
-3.477 h, 400 ppm	80
-3.248 h, 200 ppm	54.2
-3.243 h, 200 ppm	41.8
-2.997 h, 25 ppm	3.29
-2.993 h, 25 ppm	2.68
-2.992 h, 400 ppm	112
-2.506 h, 200 ppm	55
-2.505 h, 200 ppm	58.5
-2.503 h, 400 ppm	162
-2.017 h, 25 ppm	3.04
-2.012 h, 25 ppm	3.56
-1.994 h, 400 ppm	177
-1.527 h, 200 ppm	81.5
-1.508 h, 200 ppm	69.5
-1.022 h, 25 ppm	4.44
-1.012 h, 25 ppm	4.01
-1.006 h, 400 ppm	215
-1 min, 200 ppm	93
-0.7876 h, 200 ppm	88.3
-0.7835 h, 200 ppm	86.7
